Laboratory results reported in ChEMBL document CHEMBL1146380, “Synthesis, antimicrobial activity, and QSAR studies of furan-3-carboxamides” (2007).
Converted amounts (≈) assume the structure as drawn. The source made the active and inactive calls. No cut-off for these calls is given here.

Key:
Candida dubliniensis = test: Antimicrobial activity against Candida dubliniensis CBS 7987 by broth microdilution method; type: functional
Outline: (§1)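 Yeasts grown on potato dextrose agar. Inoculum was standardized by McFarland turbidity as for bacteria, into RPMI 1640 broth (M27-A2). DMSO-dissolved compound was tested in twofold dilutions from 320 to 1.25 at 35 °C for 24 h, in duplicate. MIC was the lowest concentration completely inhibiting visible growth. Fungicidal concentration was read by subculturing 20 µL from clear wells on Sabouraud dextrose agar at 35 °C.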

Rhizopus arrhizus = test: Antimicrobial activity against Rhizopus oryzae isolate by broth microdilution method; type: functional
Aspergillus niger = test: Antimicrobial activity against Aspergillus niger isolate by broth microdilution method; type: functional
Staphylococcus aureus = test: Antimicrobial activity against Staphylococcus aureus ATCC 25923 by broth microdilution method; type: functional
Outline: (§2)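 Bacteria grown overnight on Mueller–Hinton agar. Colonies were suspended in saline to McFarland turbidity (about 10^8 cfu/mL), diluted 1:100 in saline, then 1:20 in Mueller–Hinton broth, giving 5 · 10^4 cfu/mL per well. DMSO-dissolved compound was tested in twofold dilutions from 320 to 1.25 at 35 °C for 24 h. MIC was the lowest concentration with no visible turbidity (M7-A4). Bactericidal concentration was read by subculturing clear wells on Mueller–Hinton agar.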

[1] = test system: Salmonella enterica subsp. enterica serovar Setubal; test: (§3) Antimicrobial activity against Salmonella setubal ATCC 19196 by broth microdilution method; type: functional; outline: as §2
[2] = as §3; type: functional, Salmonella enterica subsp. enterica serovar Setubal; conditions: Salmonella enterica; outline: as §2
Fusarium solani = test: Antimicrobial activity against Fusarium solani isolate by broth microdilution method; type: functional
Prototheca zopfii = test: Antimicrobial activity against Prototheca zopfii by broth microdilution method; type: functional
Outline: (§4)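 Organism grown on potato dextrose agar, with turbidity-standardized inoculum in RPMI 1640 broth (M27-A2). DMSO-dissolved compound was tested in twofold dilutions from 320 to 1.25 at 35 °C, incubated up to 72 h, in duplicate. MIC was the lowest concentration with no visible growth. Cidal concentration was read by subculturing 20 µL from clear wells on Sabouraud dextrose agar, incubated for the same period.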

Pseudomonas aeruginosa = test: Antimicrobial activity against Pseudomonas aeruginosa ATCC 27853 by broth microdilution method; type: functional; outline: as §2
Candida albicans = test: Antimicrobial activity against Candida albicans ATCC 44373 by broth microdilution method; type: functional; outline: as §1
Aspergillus terreus = test: Antimicrobial activity against Aspergillus terreus isolate by broth microdilution method; type: functional
[3] = test system: Cryptococcus deneoformans; test: Antimicrobial activity against Cryptococcus neoformans var.neoformans serotype D ATCC 28952 by broth microdilution method; type: functional; outline: as §4
Aspergillus flavus = test: Antimicrobial activity against Aspergillus flavus isolate by broth microdilution method; type: functional
Escherichia coli = test: Antimicrobial activity against Escherichia coli ATCC 25922 by broth microdilution method; type: functional; outline: as §2
Klebsiella pneumoniae = test: Antimicrobial activity against Klebsiella pneumoniae ATCC 1003 by broth microdilution method; type: functional; outline: as §2
Saccharomyces cerevisiae = test: Antimicrobial activity against Saccharomyces cerevisiae ATCC 2601 by broth microdilution method; type: functional; outline: as §4
Scedosporium boydii = test: Antimicrobial activity against Pseudallescheria boydii isolate by broth microdilution method; type: functional
Sporothrix schenckii = test: Antimicrobial activity against Sporothrix schenckii ATCC 1146 by broth microdilution method; type: functional
Nakaseomyces glabratus = test: Antimicrobial activity against Candida glabrata […] by broth microdilution method; type: functional; outline: as §1
Aspergillus fumigatus = test: Antimicrobial activity against Aspergillus fumigatus isolate by broth microdilution method; type: functional

SMILES	Activity (Candida dubliniensis)	MIC (Rhizopus arrhizus)	Activity (Staphylococcus aureus)	MIC (Staphylococcus aureus)	Activity [1]	MIC [2]	Activity (Fusarium solani)	MIC (Fusarium solani)	MIC (Prototheca zopfii)	Activity (Pseudomonas aeruginosa)	MIC (Pseudomonas aeruginosa)	Activity (Candida albicans)	Activity (Aspergillus terreus)	MIC (Aspergillus terreus)	MIC [3]	Activity (Escherichia coli)	MIC (Escherichia coli)	Activity (Klebsiella pneumoniae)	MIC (Klebsiella pneumoniae)	MFC (Scedosporium boydii)	also measured
O=C(NCc1ccccn1)c1ccoc1	inactive	320 µg/mL (≈ 1580 µM)	inactive	320 µg/mL (≈ 1580 µM)	inactive	320 µg/mL (≈ 1580 µM)	inactive	320 µg/mL (≈ 1580 µM)	320 µg/mL (≈ 1580 µM)	inactive	320 µg/mL (≈ 1580 µM)	inactive	inactive	320 µg/mL (≈ 1580 µM)	320 µg/mL (≈ 1580 µM)	inactive	320 µg/mL (≈ 1580 µM)	inactive	320 µg/mL (≈ 1580 µM)	320 µg/mL (≈ 1580 µM)	Activity (Rhizopus arrhizus): inactive; Activity (Aspergillus niger): inactive; Activity (Prototheca zopfii): inactive; Activity [3]: inactive; MFC (Aspergillus flavus): 320 µg/mL (≈ 1580 µM); MIC (Aspergillus flavus): 320 µg/mL (≈ 1580 µM); Activity (Saccharomyces cerevisiae): inactive; MIC (Scedosporium boydii): 320 µg/mL (≈ 1580 µM); Activity (Sporothrix schenckii): inactive; MIC (Sporothrix schenckii): 320 µg/mL (≈ 1580 µM); Activity (Nakaseomyces glabratus): inactive; Activity (Aspergillus fumigatus): inactive
O=C(NCc1cccnc1)c1ccoc1	inactive	320 µg/mL (≈ 1580 µM)	inactive	320 µg/mL (≈ 1580 µM)	inactive	320 µg/mL (≈ 1580 µM)	inactive	320 µg/mL (≈ 1580 µM)	160 µg/mL (≈ 791 µM)	inactive	320 µg/mL (≈ 1580 µM)	inactive	inactive	320 µg/mL (≈ 1580 µM)	160 µg/mL (≈ 791 µM)	inactive	320 µg/mL (≈ 1580 µM)	inactive	320 µg/mL (≈ 1580 µM)	160 µg/mL (≈ 791 µM)	MIC (Candida dubliniensis): 320 µg/mL (≈ 1580 µM); MFC (Rhizopus arrhizus): 320 µg/mL (≈ 1580 µM); MFC (Aspergillus niger): 320 µg/mL (≈ 1580 µM); MIC (Aspergillus niger): 320 µg/mL (≈ 1580 µM); MFC (Prototheca zopfii): 160 µg/mL (≈ 791 µM); MFC [3]: 320 µg/mL (≈ 1580 µM); Activity (Aspergillus flavus): inactive; MFC (Saccharomyces cerevisiae): 320 µg/mL (≈ 1580 µM); MIC (Saccharomyces cerevisiae): 320 µg/mL (≈ 1580 µM); MIC (Scedosporium boydii): 160 µg/mL (≈ 791 µM); MFC (Sporothrix schenckii): 320 µg/mL (≈ 1580 µM); MIC (Sporothrix schenckii): 320 µg/mL (≈ 1580 µM); Activity (Nakaseomyces glabratus): inactive; MFC (Aspergillus fumigatus): 320 µg/mL (≈ 1580 µM); MIC (Aspergillus fumigatus): 320 µg/mL (≈ 1580 µM)
